Compound activity from PubChem BioAssay.
Shown are actives, neighbours in structure and some others; about 1.8% of the full set was active somewhere.
p47phox inh: blocks human p47phox regulatory protein of NADPH oxidases; P14598; p47phox/p22phox peptide binding, fluorescence polarization, 2 h; inhibition, % at 24.7 µM; 0.53% of 220,000 active; AID 1274;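 active = inhibition above about 30%, limit read from the data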
Ins promoter up: MIN6 insulin promoter up-regulation | MIN6 insulin promoter-GFP reporter, high-content imaging; active compounds read high | z-score at 5 µM | 0.3% of 190,000 active;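 active = z-score above 3 at 5 µM with at least 500 cells counted in the well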
TNAP inh hi DEA: blocks human TNAP under high phosphate acceptor concentration; 0.03% of 200,000 active; P05186; purified TNAP, CDP-star luminescence, 1 M DEA; inhibition, % at 20 µM;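 active = over 50% inhibition of tissue-nonspecific alkaline phosphatase at 20 µM in the single-dose screen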
Target sequence (P05186 whole entry, looked up): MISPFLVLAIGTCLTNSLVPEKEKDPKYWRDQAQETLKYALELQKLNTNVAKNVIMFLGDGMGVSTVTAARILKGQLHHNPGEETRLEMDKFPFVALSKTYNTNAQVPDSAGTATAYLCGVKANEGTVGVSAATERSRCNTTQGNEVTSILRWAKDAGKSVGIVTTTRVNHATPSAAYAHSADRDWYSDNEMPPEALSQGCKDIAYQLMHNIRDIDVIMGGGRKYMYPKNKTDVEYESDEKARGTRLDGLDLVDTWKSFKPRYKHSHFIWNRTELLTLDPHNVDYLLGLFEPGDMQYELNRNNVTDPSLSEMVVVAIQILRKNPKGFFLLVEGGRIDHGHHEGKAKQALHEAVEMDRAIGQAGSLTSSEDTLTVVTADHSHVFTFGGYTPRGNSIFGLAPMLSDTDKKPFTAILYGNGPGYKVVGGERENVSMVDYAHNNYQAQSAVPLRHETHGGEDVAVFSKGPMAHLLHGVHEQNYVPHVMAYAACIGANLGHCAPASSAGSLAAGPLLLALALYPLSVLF
Autophagy HCS: alters autophagy in cells. 0.98% of 190,000 active. calls only at 10 µM (by protocol). MEF GFP-LC3 puncta imaging; test concentration mostly 10 µM;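 active = percentage of spot-positive cells more than 3 SD above its plate mean, without a fluorescence outlier flag or 80% toxicity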
TNAP act hi DEA: activators of human TNAP at high phosphate acceptor concentration | 200,000 tested, under 10 active | activation factor at 20 µM | purified TNAP, CDP-star luminescence, 1 M DEA, 30 min; active compounds read high; 0 = EDTA background, 1 = DMSO-only activity | AID 1136 | P05186;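 active = activation factor at least 2 at 20 µM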
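Test system – human TNAP · Doses – 20 µM single point · Incubation – 30 min, room temperature · Signal – luminescent substrate turnover signal · Read-out basis – activation factor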
TNAP inh no acc: TNAP (human) inhibition, acceptor-free conditions; P05186; purified TNAP, CDP-star luminescence, 30 min; inhibition, % at 20 µM; 0.26% of 200,000 active;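 active = tissue-nonspecific alkaline phosphatase inhibition above about 50% at 20 µM in the single-dose screen, limit read from the data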
Of the large screens only hits and unclear results are named; the others gave an inactive call.

CCC1CCCCN1C(=O)c1sc2ncnc(N(CC)CC)c2c1C (stereo unspecified)	none
Cc1ccc(NC(=O)CN(C)C(=O)COc2ccc(C(=O)c3ccc(F)cc3)cc2)cc1	none (no result: Ins promoter up)
CCc1cc2c(=O)c(-c3nc4ccccc4[nH]3)coc2c(CN2CCCCC2)c1O	none (no result: TNAP inh hi DEA, Autophagy HCS, TNAP act hi DEA, TNAP inh no acc)
N#CCOc1nc(N2CCOCC2)nc(N2CCOCC2)n1	none
Cc1cc(NC(=O)CSc2nnc(C3COc4ccccc4O3)o2)no1 (stereo unspecified)	Autophagy HCS active
Cc1nn(CC#N)c(=O)n1-c1ccc(Cl)cc1	Autophagy HCS active
OC1(c2cn(Cc3ccccc3)nn2)CCCCC1	Ins promoter up 5.9
CCOC(=O)c1c(C)[nH]c(C(=O)N/N=C\c2ccccc2Cl)c1C	Autophagy HCS active
COc1cccc(/C=C/C(=O)c2cccc([N+](=O)[O-])c2)c1OC	Autophagy HCS active
Cc1n(-c2ccccc2)c2ccc(Cl)cc2[n+]1CCO	none
CCC(OC(=O)c1cccs1)C(=O)NCc1ccc(C)cc1 (stereo unspecified)	Autophagy HCS active
Cc1[nH]c2ccccc2c1/C=C/c1nc2ccccc2c(=O)n1-c1ccc([N+](=O)[O-])cc1	Autophagy HCS active
Cn1c(C(=O)NCc2cccs2)cc2oc3ccccc3c21	none
Cc1n[nH]c(C)c1CCN(C)Cc1cn(C)nc1-c1ccccc1F	none
CC(C)NC(=O)CSc1nnc(-c2ccc(S(=O)(=O)N3CCCC3)cc2)n1CC1CCCO1 (stereo unspecified)	none
Cc1oc(C(C)(C)C)cc1C(=O)N1CCN(C(c2ccccc2)c2ccccc2)CC1	none (no result: TNAP inh hi DEA, Autophagy HCS, TNAP act hi DEA, TNAP inh no acc)
O=c1c(-c2n[nH]c(=S)n2-c2ccccc2)cccn1Cc1cccc(Cl)c1	none
COc1ccccc1-c1nnc(SCc2ccccn2)n1C	none
Cc1ccc(C2CC(C(F)(F)F)n3nc(C(=O)NCCN4CCOCC4)cc3N2)cc1 (stereo unspecified)	none
Cc1ccc(CNC(=O)C(Cc2ccccc2)NS(=O)(=O)c2ccc(Br)s2)cc1 (stereo unspecified)	none
CC(C)NCCCCOc1ccccc1-c1ccccc1	none
Cc1ccc(CSCC(=O)N/N=C/c2sccc2C)cc1	none (no result: Ins promoter up)
CCCCCCCC(=O)Nc1ccc(C(=O)N/N=C/c2cccc([N+](=O)[O-])c2)cc1	Autophagy HCS active
COc1cc(OC)c2ccc(=O)oc2c1C(CCN1CCN(c2ccccc2)CC1)c1ccc(N(C)C)cc1 (stereo unspecified)	p47phox inh 94 (no result: TNAP inh hi DEA, Autophagy HCS, TNAP act hi DEA, TNAP inh no acc)
O=c1c2oc3ccccc3c2[nH]c(=S)n1-c1ccc(F)cc1	none (no result: Ins promoter up)
N#C/C(=C\C=C\c1ccccc1[N+](=O)[O-])c1nc(-c2ccc3c(c2)OCO3)cs1	Autophagy HCS active
COc1ccc(C(=O)NCC(=O)N/N=C(\C)c2ccco2)cc1OC	none (no result: TNAP inh hi DEA, Autophagy HCS, TNAP act hi DEA, TNAP inh no acc)
C#CCn1cnc2c(cnn2-c2ccc(C)c(C)c2)c1=O	none
COc1cc(-c2n[nH]c(=S)n2-c2ccc(C)cc2)cc(OC)c1OC	none
COc1cc(SC)ccc1C(=O)NCc1ccc(C)cc1	none
O=C(COc1ccccc1)NCC1CCCO1 (stereo unspecified)	none (no result: Ins promoter up)
COc1ccc(/C=N/Nc2nc(Nc3ccccc3)nc(N3CCCC3)n2)cc1	none
Cc1ccc(NS(=O)(=O)c2cccc([N+](=O)[O-])c2)nc1	none
Cc1ccc(C(=O)N/N=C/c2ccc(-c3ccccc3[N+](=O)[O-])o2)cn1	none
CCOc1cc(/C=C2\SC(=S)N(Nc3ccccc3)C2=O)ccc1O	none
COc1ccc(NC(=O)/C(Cl)=C(/Cl)S(=O)(=O)Cc2ccccc2)cn1	Autophagy HCS active (no result: Ins promoter up)
CC(=O)N1CCc2cc(S(=O)(=O)NCCC(=O)N3CCN(Cc4ccccc4)CC3)ccc21	Autophagy HCS active
COc1cc2c(cc1OC)C(Nc1ccccc1)=NC(C)(C)C2	none
C=CCn1c(SCC(=O)Nc2ccc(NC(=O)c3ccco3)c(OC)c2)nnc1-c1ccncc1	p47phox inh 94
CN(CC(=O)Nc1ccccc1Cl)CC(=O)Nc1ccccc1[N+](=O)[O-]	none
COc1ccc(-c2nnn(CC(=O)N3CCN(c4ccccc4OC)CC3)n2)cc1	Autophagy HCS active (no result: Ins promoter up)
COc1ccc(CN(CC2CCC(C(=O)O)CC2)C(=S)Nc2cccc(C)c2)cc1 (stereo unspecified)	Ins promoter up 3.6
O=C1Nc2ccc(F)cc2C12Nc1ccccc1-c1nnc(SCc3ccccc3Cl)nc1O2 (stereo unspecified)	p47phox inh 39
Cc1nn(-c2ccccc2)c(C)c1/C=N/NC(=O)c1cc(-c2ccccc2)n[nH]1	TNAP inh no acc 98
COc1ccc(C[C@H]2COC(=O)[C@@H]2Cc2ccc(OC3OC(CO)C(O)C(O)C3O)c(OC)c2)cc1OC (stereo partly specified)	none
COc1ccc(CN(CC2CCC(C(=O)O)CC2)C(=S)Nc2ccccc2OC)cc1 (stereo unspecified)	none
O=C(N/N=C\c1cccc([N+](=O)[O-])c1O)C1COc2ccccc2O1 (stereo unspecified)	TNAP inh no acc 53
O=C(NCN1C(=O)C2C3C=CC(C3)C2C1=O)Nc1nccs1 (stereo unspecified)	none
COC(=O)c1sc(-c2ccc(C(C)(C)C)cc2)cc1NC(=O)CCC(=O)O	p47phox inh 33 (no result: Ins promoter up, TNAP inh hi DEA, Autophagy HCS, TNAP act hi DEA, TNAP inh no acc)
CCC(C)NC(=O)c1ccccc1NC(=O)CN1C(=O)c2ccccc2S1(=O)=O (stereo unspecified)	none
COc1ccc2nc(SCC(=O)Nc3nccs3)[nH]c2c1	none
CC(C)(C)n1nc2c(c1NC(=O)c1ccccc1)CS(=O)(=O)C2	none
COc1ccccc1CN1CN(S(=O)(=O)c2ccccc2)c2nc3ccccc3nc21	none (no result: TNAP inh hi DEA, Autophagy HCS, TNAP act hi DEA, TNAP inh no acc)
COc1cc(NC(=O)COC(=O)c2ccc(S(=O)(=O)N3CC(C)CC(C)C3)cc2)c(C)cc1[N+](=O)[O-] (stereo unspecified)	p47phox inh 39
Cc1[nH]ccc(=O)c1OCc1ccccc1	p47phox inh 59
CCS(=O)(=O)N1Cc2ccccc2CC1C(=O)OCC(=O)Nc1ccc(SC(F)F)cc1 (stereo unspecified)	none
COCCCNC(=O)/C=C1\Sc2ccccc2N(Cc2ccccc2F)C1=O	none (no result: Ins promoter up)
N#C/C(=C/c1ccccc1)c1nn(CCO)c(N)c1C#N	none
O=c1c2ccc([N+](=O)[O-])cc2ncn1CCOc1ccccc1	none
COc1ccc2[nH]c3c(c2c1)CCNC3C1CC=C(C)CC1 (stereo unspecified)	Autophagy HCS active
COc1ccc(/C=C2\SC(=S)N(CC3CCCO3)C2=O)cc1 (stereo unspecified)	none (no result: TNAP inh hi DEA, Autophagy HCS, TNAP act hi DEA, TNAP inh no acc)
COc1cccc(C(=O)NCC(=O)OCc2ccc(F)cc2Cl)c1	none (no result: Ins promoter up)
CCCCCC(=O)Nc1ccc2oc(-c3cncc(Br)c3)nc2c1	Autophagy HCS active
Cc1ccc(OCCn2cnc3cc([N+](=O)[O-])ccc3c2=O)cc1	Autophagy HCS active
O=C(CSc1ccccn1)C12CC3CC(CC(C3)C1)C2	none
COc1ccc(NS(=O)(=O)c2cccc3cccnc23)cc1	none
